Experimental findings from ChEMBL document CHEMBL3044705, “Synthesis and insecticidal activity of an oxabicyclolactone and novel pyrethroids” (2012) are described below.

A word on the mortality: it is the percentage killed.

What all share (type): functional
For experiment [1], the system named is Ascia monuste. Description: Insecticidal activity against Ascia monuste orseis assessed as mortality at 10 ug applied on thoracic tergite at 25 +/- 0.5 degC and 75 +/- 5 % RH with food for 24 hr. In short, it runs like this: (§1)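 Topical contact assay. Dose was expressed per mg of insect body weight: 5 μg/mg for P. americana, 10 µg/mg for A. monuste orseis, and 50 μg/mg for A. obtectus and S. zeamais. The acetone control received solvent only. Insects were held in Petri dishes in an incubator with a 12 h photoperiod. Dead and motionless insects were both counted as dead. Mean percent mortality was compared by Tukey test at the 0.05 level.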

Experiment [2] deals with Acanthoscelides obtectus. Description: Insecticidal activity against Acanthoscelides obtectus assessed as mortality at 50 ug applied on thoracic tergite at 25 +/- 0.5 degC and 75 +/- 5 % RH without food for 24 hr. In short, it runs like this:
as §1

Experiment [3] relates to Periplaneta americana. Description: Insecticidal activity against second-instar nymph Periplaneta americana (American cockroach) assessed as mortality at 5 ug applied on thoracic tergite at 25 +/- 0.5 degC and 75 +/- 5 % RH with food for 24 hr. In short, it runs like this: as §1
In experiment [4] the test system is Ascia monuste. Description: Insecticidal activity against Ascia monuste orseis assessed as mortality at 10 ug applied on thoracic tergite at 25 +/- 0.5 degC and 75 +/- 5 % RH with food for 12 hr. In short, it runs like this: as §1
Experiment [5] relates to Sitophilus zeamais. The experiment is described as follows: Insecticidal activity against Sitophilus zeamais assessed as mortality at 50 ug applied on thoracic tergite at 25 +/- 0.5 degC and 75 +/- 5 % RH without food for 24 hr. The essentials:
as §1

For experiment [6], the system named is Periplaneta americana. The experiment is described as follows: Insecticidal activity against second-instar nymph Periplaneta americana (American cockroach) assessed as mortality at 5 ug applied on thoracic tergite at 25 +/- 0.5 degC and 75 +/- 5 % RH with food for 12 hr. In short, it runs like this:
as §1

The subject of experiment [7] is Acanthoscelides obtectus. The experiment is described as follows: Insecticidal activity against Acanthoscelides obtectus assessed as mortality at 50 ug applied on thoracic tergite at 25 +/- 0.5 degC and 75 +/- 5 % RH without food for 12 hr. The essentials:
as §1

The test system of experiment [8] is Sitophilus zeamais. Description: Insecticidal activity against Sitophilus zeamais assessed as mortality at 50 ug applied on thoracic tergite at 25 +/- 0.5 degC and 75 +/- 5 % RH without food for 12 hr. In short, it runs like this:
as §1

As to `CC1(C)C2COC(=O)C21` (stereo not given), the mortality with Ascia monuste [1] was 100%; with Acanthoscelides obtectus [2], 100%; in the experiment on Periplaneta americana [3], 100%; with Ascia monuste [4] it was 100%; in the experiment with Sitophilus zeamais [5], 90%; in the experiment with Periplaneta americana [6] it was 100%. Besides, the mortality stood at 100% in the experiment with Acanthoscelides obtectus [7] and 85% with Sitophilus zeamais [8].
In the case of `COC(=O)[C@H]1[C@H](C=Cc2c(F)c(F)c(F)c(F)c2F)C1(C)C`, the mortality in the experiment on Ascia monuste [1], in the experiment on Acanthoscelides obtectus [2], with Periplaneta americana [3], in the experiment on Ascia monuste [4], in the experiment on Sitophilus zeamais [5] and with Periplaneta americana [6] was 100% each time. Also, the mortality stood at 100% with Acanthoscelides obtectus [7] and 97.5% in the experiment on Sitophilus zeamais [8].
Take `COC(=O)[C@H]1[C@H](C=O)C1(C)C`: the mortality in the experiment on Ascia monuste [1] came to 47.5%; in the experiment with Acanthoscelides obtectus [2], 100%; with Periplaneta americana [3] it was 96%; in the experiment on Ascia monuste [4], 27.5%; in the experiment on Sitophilus zeamais [5] it was 47.5%; in the experiment on Periplaneta americana [6], 79.33%. Besides, the mortality with Acanthoscelides obtectus [7] is listed as 100%; in the experiment with Sitophilus zeamais [8], 45%.
Turning to `COC(=O)[C@H]1[C@H](C=Cc2ccccc2OC)C1(C)C`, the mortality worked out at 95% in the experiment with Ascia monuste [1]; 95% in the experiment with Acanthoscelides obtectus [2]; 100% in the experiment with Periplaneta americana [3]; 62.5% in the experiment with Ascia monuste [4]; 95% in the experiment on Sitophilus zeamais [5]; 100% with Periplaneta americana [6]. In addition, the mortality is recorded as 87.5% in the experiment with Acanthoscelides obtectus [7] and 95% in the experiment with Sitophilus zeamais [8].
Consider `CC1(C)C(C=C(Cl)Cl)C1C(=O)OCc1cccc(Oc2ccccc2)c1` (stereo not given) [PERMETHRIN], for which the mortality in the experiment on Ascia monuste [1] was 100%; with Acanthoscelides obtectus [2] it was 100%; with Periplaneta americana [3] it was 97.5%; with Ascia monuste [4], 100%; in the experiment with Sitophilus zeamais [5], 90%; in the experiment with Periplaneta americana [6] it was 87.5%. The mortality stood at 100% in the experiment on Acanthoscelides obtectus [7] and 85.5% in the experiment on Sitophilus zeamais [8].
As for `COC(=O)[C@H]1[C@H](C=Cc2ccccc2Cl)C1(C)C` (mixture of isomers), the mortality in the experiment on Ascia monuste [1] worked out at 100%; in the experiment on Acanthoscelides obtectus [2], 97.5%; with Periplaneta americana [3] it was 67%; in the experiment with Ascia monuste [4], 100%; in the experiment with Sitophilus zeamais [5], 90%; in the experiment with Periplaneta americana [6], 67%. The figures for the mortality with Acanthoscelides obtectus [7] and with Sitophilus zeamais [8] were 97.5% and 82.5%, respectively.
For the compound `COC(=O)[C@H]1[C@H](C=Cc2cccc(OC)c2)C1(C)C`, the mortality in the experiment on Ascia monuste [1] came to 95%; with Acanthoscelides obtectus [2] it was 92.5%; in the experiment with Ascia monuste [4], 75%; with Sitophilus zeamais [5], 97.5%; in the experiment on Periplaneta americana [6], 92%; with Acanthoscelides obtectus [7], 82.5%. In addition, the mortality in the experiment with Sitophilus zeamais [8] is 92.5%.
Regarding `COC(=O)[C@@H]1[C@@H](C=O)C1(C)C`, the mortality with Ascia monuste [1] was found to be 67.5%; in the experiment with Acanthoscelides obtectus [2], 97.5%; in the experiment with Periplaneta americana [3], 71%; in the experiment with Ascia monuste [4], 50%; in the experiment on Sitophilus zeamais [5], 45%; in the experiment on Periplaneta americana [6], 67%. Further, the mortality stood at 90% in the experiment on Acanthoscelides obtectus [7] and 42.5% with Sitophilus zeamais [8].
On to `CCOc1ccc(C=C[C@H]2[C@H](C(=O)OC)C2(C)C)cc1`, for which the mortality in the experiment on Ascia monuste [1] was 92.5%; in the experiment on Acanthoscelides obtectus [2] it was 97.5%; in the experiment on Ascia monuste [4], 75%; with Sitophilus zeamais [5], 100%; in the experiment with Periplaneta americana [6] it was 75%; in the experiment on Acanthoscelides obtectus [7], 97.5%. Also, the mortality in the experiment on Sitophilus zeamais [8] stood at 97.5%.
